Sampled rows, rich in hits. Any-hit rate of the full collection: about 3.3%.
TCR CD3 inh – inhibitors of human TCR-CD3 interaction | hit rate 0.37% among 360,000 | inhibition, % at 9.4 µM | TAMRA-labeled TCR probe fluorescence, biochemical | AID 651800;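 also: recombinant mutant TCR 2C K166C tagged with TAMRA read by polarization; 0% = receptor in buffer alone and 100% = receptor with positive control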
rCAG binder – molecules binding r(CAG) RNA repeats; r(CAG) RNA repeat, TO-PRO-1 dye displacement fluorescence; inhibition, % at 3 µM; hit rate 1.3% among 370,000;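 active = inhibition above the plate cutoff, the mean of all test compounds on that plate plus 3 SD, cut at about 35% in these data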;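 also: 0% = DMSO alone and 100% = 100 µM mitoxantrone as full dye displacement; higher means more dye released from RNA so lower well fluorescence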
PRMT1 FP inh – inhibitors of human PRMT1; hit rate 1.3% among 370,000; inhibition, % at 2.79 µM; recombinant PRMT1, activity-based probe fluorescence polarization; Q99873;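 active = inhibition above about 21% made by adding two undisclosed values, limit read from the data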
SIAE inh – inhibitors of human sialic acid acetylesterase SIAE; hit rate 0.69% among 370,000; inhibition, % at 9.66 µM; AID 1053197; Q9HAT2; SIAE FP-Rh probe binding, fluorescence polarization;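 active = inhibition above a cutoff: mean of compounds within the control limits plus 3 SD of those, cut at about 17% in these data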;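 also: 0% = plate median of compound wells and 100% = probe without SIAE protein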
Target sequence (Q9HAT2 whole entry, looked up): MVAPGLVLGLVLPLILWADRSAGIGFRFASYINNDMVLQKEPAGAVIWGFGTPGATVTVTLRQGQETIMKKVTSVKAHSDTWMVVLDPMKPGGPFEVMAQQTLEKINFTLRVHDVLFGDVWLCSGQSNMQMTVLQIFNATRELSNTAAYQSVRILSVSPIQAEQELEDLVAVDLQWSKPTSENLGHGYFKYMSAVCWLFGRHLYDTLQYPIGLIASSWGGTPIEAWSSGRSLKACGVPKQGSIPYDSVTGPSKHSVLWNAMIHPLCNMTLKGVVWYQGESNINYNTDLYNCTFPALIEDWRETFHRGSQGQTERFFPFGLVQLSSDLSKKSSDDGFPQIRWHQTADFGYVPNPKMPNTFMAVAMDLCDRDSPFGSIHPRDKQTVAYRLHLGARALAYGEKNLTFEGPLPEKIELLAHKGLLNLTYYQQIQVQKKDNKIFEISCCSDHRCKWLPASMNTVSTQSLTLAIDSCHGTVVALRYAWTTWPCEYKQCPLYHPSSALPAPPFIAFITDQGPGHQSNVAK
ABHD4 inh – inhibits mouse alpha/beta hydrolase domain 4. Q8VD66. purified mABHD4, FP-Rh probe fluorescence polarization. inhibition, % at 8.92 µM. hit rate 0.54% among 370,000. AID 720543;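 active = inhibition exceeding the mean over every tested compound plus 3 SD, cut at about 30% in these data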;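 also: 0% = plate median of compound wells and 100% = S159A mutant with DMSO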
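Test system: mABHD4 protein; Read-out basis: % inhibition; Incubation: 45 min + 60 min at 25 °C; Repeats: single replicate; Technique: fluorescence polarization with parallel and perpendicular emission, 525/598 nm; Compound: 8.92 µM, single dose; Benchmarks: full inhibition S159A mutant plus DMSO, zero as sample-well median.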
BSA TAMRA ctr – counter-screen for TCR-CD3 interaction inhibitors: BSA probe; shares compounds with TCR CD3 inh; TAMRA-labeled BSA probe fluorescence counterscreen; AID 652035; hit rate 10% among 1,200; inhibition, % at 9.4 µM; in the data active = inhibition above about 23%;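 also: 0% = buffer low control and 100% = reference high control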
TCR-CD3 inh conf – confirmation of human TCR-CD3 interaction inhibitors | shares compounds with TCR CD3 inh | TAMRA-labeled TCR probe fluorescence binding assay | inhibition, % at 9.4 µM | hit rate 48% among 1,200
rCAG binder conf – r(CAG) RNA repeat binding, confirmation. shares compounds with rCAG binder. TO-PRO-1 dye displacement fluorescence. inhibition, % at 3 µM. hit rate 70% among 4,300;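 active = inhibition above a per-plate cutoff, the mean inhibition of sample wells plus 3 SD, cut at about 35% in these data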;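 also: loss of TO-PRO-1 fluorescence as compound displaces dye from 1x1 AA loop RNA; 0% = DMSO only wells and 100% = 100 µM mitoxantrone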
DNA CAG counter – DNA CAG dye complex inhibition counter-screen; hit rate 94% among 4,300; shares compounds with rCAG binder; d(CAG) DNA oligo TO-PRO-1 dye displacement, fluorescence; inhibition, % at 3 µM;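 active = inhibition above its plate's cutoff, the mean test-well inhibition plus 3 SD, cut at about 4.8% in these data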;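 also: 0% = DNA dye mix with DMSO and 100% = 100 µM mitoxantrone; hits displace the dye from DNA and so lower well fluorescence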
PRMT1 inh conf – PRMT1 (human) inhibition, FP confirmation | hit rate 42% among 3,300 | shares compounds with PRMT1 FP inh | inhibition, % at 2.79 µM | recombinant His-PRMT1, activity-based probe fluorescence polarization;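 active = mean inhibition across replicates above the hit cutoff derived for the earlier primary screen, cut at about 22% in these data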
mABHD4 conf – ABHD4 (mouse) inhibition, FP confirmation; shares compounds with ABHD4 inh; purified mABHD4, FP-Rh probe fluorescence polarization; inhibition, % at 8.92 µM; hit rate 55% among 1,800;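 active = mean inhibition across replicates above the hit cutoff set in the primary screen, cut at about 30% in these data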;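 also: 0% = wild-type ABHD4 with DMSO and 100% = catalytically dead S159A mutant with DMSO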
Active calls of the source: *; x = not tested or not shown; ! = not confirmed by another sample. Rule as the data show it, unless noted: active = inhibition above about 19%; inactive = the rest.

SMILES | TCR CD3 inh | rCAG binder | PRMT1 FP inh | SIAE inh | ABHD4 inh | BSA TAMRA ctr | TCR-CD3 inh conf | mABHD4 conf | others
O=C(NNC(=O)c1ccccc1O)c1ccc(-c2ccc([N+](=O)[O-])cc2)o1 | 42.0* | 29.2 | 1.9 | 14.9 | 36.9* | 7.2 | 37.8* | 2.8
CCN(CC)C(=O)CC[C@@H]1CC[C@]2(CCCN(Cc3ccncc3)C2)O1 | x | 2.6 | -2.7 | -5.6 | 2.1 | x | x | x
C[n+]1cc2c3c(ccc2c2ccc4cc5c(cc4c21)OCO5)OCO3 | 20.3* | 26.3 | 61.4* | 19.0* | 68.1* | 19.4 | 23.7* | 70.7* | PRMT1 inh conf=85.4*
Cc1cccc(NC(=O)NCc2ccc3c(c2)cc(C)n3C)c1 | 34.1* | 22.3 | 9.4 | 7.1 | 41.7* | 1.4 | 8.3 | -2.7
O=c1[nH]nc(CNc2ccc(O)cc2)c2ccccc12 | 89.0* | 5.9 | 24.6* | 79.0* | 81.7* | 11.7 | 11.9 | 37.0*
O=C(O)c1cc(O)c2c(c1)[C@H]([C@H]1c3cc(C(=O)O)cc(O)c3C(=O)c3c(O[C@@H]4O[C@H](CO)[C@@H](O)[C@H](O)[C@H]4O)cccc31)c1cccc(OC3O[C@H](CO)[C@@H](O)[C@H](O)[C@H]3O)c1C2=O (stereo partly specified) | 137.0* | 100.5* | 37.1* | 74.3* | 59.7* | -13.8 | 135.4* | 5.5 | rCAG binder conf=99.4*;DNA CAG counter=89.6*;PRMT1 inh conf=13.0
N#C/C(=C(/O)COc1ccccc1)c1nc2ccccc2s1 | -3.5 | 6.1 | 1.7 | -3.9 | 4.8 | x | x | x
C=CCSC1=N/C(=C\c2cc(OCC)c(OC(C)=O)c([N+](=O)[O-])c2)C(=O)S1 | 5.7 | 40.6* | 28.4* | -11.2 | 36.7* | x | x | 84.9* | rCAG binder conf=61.0*;DNA CAG counter=19.8*;PRMT1 inh conf=7.8
CC(=O)Nc1ccc(S(=O)(=O)NCc2ccc3c(c2)cc(C)n3C)cc1 | 54.2* | 22.8 | 13.8 | 14.7 | 46.1* | -1.3 | 0.8 | -13.4
Cc1cc(C)cc(Cn2c3ccc(NC(=O)NCCc4cccs4)cc3c(=O)n2C)c1 | 3.9 | 2.6 | -3.8 | 1.6 | 14.4 | x | x | x
O=C(O)c1ccccc1C1=Nc2ccc(O)cc2Oc2cc(O)ccc21 | 34.1* | -141.0 | 47.5* | 13.5 | 30.2* | 57.4* | 46.5* | 61.2* | PRMT1 inh conf=65.4*
COc1cc(/C=C/C(=O)O)cc(S(=O)(=O)Nc2cc(Cl)c(Cl)cc2Cl)c1OC | 5.6 | 64.8* | 1.5 | 1.8 | 32.4* | x | x | 34.8* | rCAG binder conf=36.6*;DNA CAG counter=7.4*
Cc1cc(=O)[nH]c(SCC(=O)Nc2cccc(C)c2C)n1 | x | 1.6 | 6.6 | -1.1 | 1.9 | x | x | x
CC1=C(O)C(=O)C(c2c(C)cc(C)c(Br)c2C)=C(O)C1=O | 22.7* | 24.8 | 25.0* | 16.4 | 78.7* | 0.0 | 14.6 | 73.8* | PRMT1 inh conf=23.5*
CCCC(C)NC(=O)CC1Oc2ccccc2NC1=O (stereo unspecified) | x | 5.5 | 3.8 | 0.8 | -3.1 | x | x | x
Cc1cc(SCC(=O)c2ccc(O)c(O)c2)nc2ccccc12 | 29.3* | 35.2* | 23.6* | 16.0 | 38.5* | -11.0 | 24.4* | 19.7 | rCAG binder conf=53.8*;DNA CAG counter=23.4*
Cc1ccc(NC(=O)C2C(=O)N(C)c3ccccc32)cc1 (stereo unspecified) | 1.8 | 3.3 | -5.2 | 0.4 | -5.1 | x | x | x
CC1(C)CC(=O)C(C=Nc2ccc(N)cc2)=C(O)C1 | 23.2* | 2.7 | 9.3 | 11.1 | 35.4* | 0.0 | -0.5 | -7.4
CCOc1ccc(-n2c(SCC(=O)Nc3ccc4cn[nH]c4c3)nnc2-c2ccc(C(C)(C)C)cc2)cc1 | x | 11.5 | 1.6 | 1.1 | -13.1 | x | x | x
O=C(CCCN1C(=O)/C(=C/c2ccco2)SC1=S)Nc1ccccc1C(=O)O | 4.3 | 87.6* | 55.3* | 6.7 | 32.1* | x | x | -26.2 | rCAG binder conf=83.4*;DNA CAG counter=49.4*;PRMT1 inh conf=29.4*
S=c1[nH]nc(-c2ccccc2)n1/N=C/c1cccc(Cl)c1 | -5.2 | 28.6 | 17.4 | 5.4 | -0.8 | x | x | x
CCOc1cc(-c2cc(-c3ccc(C)o3)nc(N)c2C#N)ccc1O | 1.9 | 7.6 | 0.9 | -8.6 | -15.6 | x | x | x
CC1CCCC(C)N1/N=C/c1ccc(O)c(O)c1 (stereo unspecified) | 23.3* | 6.3 | 7.2 | 5.7 | 36.5* | -1.0 | 20.2* | 11.8
CCOC(=O)C1=C(O)/C(=C/c2ccc(OCC(=O)O)c(OCC)c2)SC1=Nc1ccc(OC)cc1 | 1.8 | 55.8* | 5.0 | -30.2 | -26.3 | x | x | x | rCAG binder conf=63.9*;DNA CAG counter=21.5*
COc1ccccc1NS(=O)(=O)c1cccc(C(=O)NN)c1 | -8.2 | 10.6 | -2.4 | -4.2 | -11.0 | x | x | x
SMILES | TCR CD3 inh | rCAG binder | PRMT1 FP inh | SIAE inh | ABHD4 inh | BSA TAMRA ctr | TCR-CD3 inh conf | mABHD4 conf | others
COc1ccc(N(CC(=O)N2CCOCC2)S(C)(=O)=O)cc1Cl | 9.2 | -1.7 | 1.0 | 2.0 | 6.0 | x | x | x
COc1ccccc1NS(=O)(=O)c1cc(NC(=O)C(C)(C)C)ccc1N1CCOCC1 | 0.9 | 0.7 | -1.9 | -3.9 | -5.1 | x | x | x
Cc1[nH]n(-c2cccc3ccccc23)c(=O)c1/C=N/NC(=O)c1cccc([N+](=O)[O-])c1 | 8.7 | 15.7 | -0.9 | 2.8 | 20.0 | x | x | x
Cn1c(=O)c2[nH]c(NN=Cc3cccc(Br)c3)nc2n(C)c1=O | -2.8 | 13.5 | 2.2 | 5.7 | 9.6 | x | x | x
Cc1cc(/C=C2/C(=O)N(C)C(=S)N2C)c(C)n1C1CC1 | -7.6 | 8.2 | 8.2 | 1.9 | 6.5 | x | x | x
COc1ccc2c(c1)CC/C(=C\C=C\c1ccccc1OC)C2=O | -8.2 | 13.5 | 11.8 | -2.6 | 9.6 | x | x | x
NC1=NC(=O)C(=Cc2ccccc2)S1 | -0.3 | 3.0 | 4.0 | 1.0 | 6.9 | x | x | x
C[c-]1[c-](C)[c-](C)[c-](C)[c-]1C.[Fe].c1cc2nccc(N3CCCC3)[c-]2c1 (stereo unspecified) | 48.8* | 8.5 | 25.9* | 8.3 | 32.6*! | 1.9 | 19.2*! | 30.5* | PRMT1 inh conf=7.6
O=C(CSc1n[nH]c(=O)[nH]c1=O)Nc1ccc2c(c1)C(=O)c1ccccc1C2=O | 15.9 | 39.9* | 5.2 | -2.8 | 38.2* | x | x | 56.1* | rCAG binder conf=42.8*;DNA CAG counter=17.4*
COC(=O)C1C(O)=C(C=Nc2ccc(N)cc2)C(=O)CC1(C)C (stereo unspecified) | 26.1* | 3.1 | 2.5 | 16.5 | 38.1* | -5.4 | 1.2 | 4.8
Cc1ccc(C(=O)C2CCN(CC(=O)N3CC(C)CC(C)C3)CC2)cc1 (stereo unspecified) | x | 2.1 | 0.5 | -0.8 | 9.2 | x | x | x

Screens from PubChem BioAssay.
